Test results taken from the RNAGym collection of RNA variant scans (doi:10.1126/science.aae0568).
Variants at the floor of the assay were thinned out.

B1: tRNA (parent)
chain: GUUCCGUUGGCGUAAUGGUAACGCGUCUCCCUCCUAAGGAGAAGACUGCGGGUUCGAGUCCCGUACGGAACG

Variants of: B1
Assay: yeast fitness relative to wild type (ratio to wild type); higher = fitter; tRNA-Arg(CCU), competitive growth, 37 C, YPD
Method in brief: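 A pool of Saccharomyces cerevisiae strains, each with a tRNA-Arg(CCU) gene variant at the native genomic locus, was competed in YPD at 37°C for 24 hours across six parallel replicates. The variants had been chemically synthesised at a 3% per-site mutation rate over 69 sites, and gene amplicons before and after competition were read by 100-nucleotide paired-end sequencing. Darwinian fitness relative to wild type rested on changes in genotype frequencies. Genotypes required ≥ 100 starting reads, and estimates < 0.5 were set to 0.5.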
U16C C30U gave a yeast fitness of 0.893. With U16A C24A A43G the yeast fitness was ≤ 0.5. For A15U G18A C33G A42C, the yeast fitness was ≤ 0.5. In the case of G17A C24U C34A A40G C61U A69U, the yeast fitness is reported as ≤ 0.5. With A15U G39C U47C the yeast fitness was ≤ 0.5. With U16C C24U C30U C66U the yeast fitness was ≤ 0.5. U16A C24G showed a yeast fitness of 0.528. Work on A15U G18C yielded a yeast fitness of 0.589. In the case of A15U C30G C61U G68A, the yeast fitness is reported as ≤ 0.5. A15U G25A showed a yeast fitness of 1. In the case of U16G A20U G38A, the yeast fitness is reported as 0.538. U16A C22U C55A showed a yeast fitness of 0.808. Work on A15G U64G A69C yielded a yeast fitness of 0.564. Variant G17A C22U has a yeast fitness of 0.737. With A15G U47C G68C the yeast fitness was ≤ 0.5. G17A A37C gave a yeast fitness of 0.681. With G17A C24G C33U A37U the yeast fitness was ≤ 0.5. For A15U A57C A65U, the yeast fitness was 0.794. For A15U A21C U53C G56C A65G, the yeast fitness was 0.77. Work on U16G C34G A37C yielded a yeast fitness of 0.706. Variant U16A C29G has a yeast fitness of 0.669. With U16A A21U C30A G38A C55A A65C the yeast fitness was ≤ 0.5. In the case of U16C C27U G63A A65G, the yeast fitness is reported as ≤ 0.5. For A15U A42G, the yeast fitness was 0.746. U16A C24A C30G C34U G56C gave a yeast fitness of 0.634. In the case of G17A C22G U28A C31G C55A G68C, the yeast fitness is reported as ≤ 0.5. In the case of A15U A21U, the yeast fitness is reported as 0.708. In the case of G17A C22G C27A G63A, the yeast fitness is reported as 0.538. Variant A15U C30U has a yeast fitness of 0.859. For U16G A65U A70U, the yeast fitness was 0.64. With U16A C55A A69C the yeast fitness was ≤ 0.5. Work on G17A A69G yielded a yeast fitness of 0.813. Work on G17A A69C yielded a yeast fitness of 0.721. U16A U32A A40C U53A showed a yeast fitness of 0.551. For G17A C29G A45G C61U, the yeast fitness was ≤ 0.5. U16C U32C C49A showed a yeast fitness of 0.617. For U16C C31A G51A, the yeast fitness was ≤ 0.5. For U16C A21G, the yeast fitness was 0.91. With A15U A36U C60G the yeast fitness was ≤ 0.5. In the case of U16G G41C A45U G51A C61U A70C, the yeast fitness is reported as 0.639. Variant U16A A45C has a yeast fitness of 0.994. Work on U16G A45U G50A A69C yielded a yeast fitness of 0.631. With U16A U19G C33U A40C G41A A43C C61G the yeast fitness was ≤ 0.5. For U16G C29G C49G A65U, the yeast fitness was ≤ 0.5. For U16A C55U A57C, the yeast fitness was ≤ 0.5. For U16C G48A A70U, the yeast fitness was 0.798. Work on A15U C29U yielded a yeast fitness of 0.749. With A15U A20G A37C the yeast fitness was ≤ 0.5. For A15U C31U C49U G52A A57U G58C, the yeast fitness was ≤ 0.5. With U16A C31G the yeast fitness was 0.87. In the case of U16C C30A C31U, the yeast fitness is reported as 0.834. With U16G C22A C62A the yeast fitness was ≤ 0.5. With A15U A20C U32G A65C the yeast fitness was 0.537. With U16C G17C G38C C46U G58C the yeast fitness was 0.64. With U16A C31G A65C the yeast fitness was 0.619. With A15U G17A C46U C62U the yeast fitness was 0.865. With U16G U19A G23C C49U the yeast fitness was ≤ 0.5. U16G U59G gave a yeast fitness of 0.78. Work on G17A A42G yielded a yeast fitness of 0.732. With A15U A20U C24U A65G A70C the yeast fitness was ≤ 0.5. For A15G U28C U35A G38A C46G C62U G67U, the yeast fitness was ≤ 0.5. Work on A15U G25A C55G yielded a yeast fitness of 0.555. With U16C C27G G52A C60G A69U A70C the yeast fitness was ≤ 0.5. Variant A15U C24G C66U has a yeast fitness of 0.608. Work on U16A U54C yielded a yeast fitness of 0.849. In the case of U16A C24G G56A, the yeast fitness is reported as ≤ 0.5. In the case of A15U C60G C61U G68A, the yeast fitness is reported as ≤ 0.5. With A15U C62U the yeast fitness was 0.787. G17A C30G A40G C60A gave a yeast fitness of 0.678. In the case of G17A C22G C33U C62A, the yeast fitness is reported as ≤ 0.5. With G17A A21G U28G C62G the yeast fitness was ≤ 0.5. For A15U G25C G68A, the yeast fitness was ≤ 0.5. In the case of U16A C24G C60A C61G, the yeast fitness is reported as ≤ 0.5. For U16A G23C C27G C34A G44A, the yeast fitness was ≤ 0.5. With A15U U16G U35A U59A the yeast fitness was ≤ 0.5. For A15U G44A G58A G68C, the yeast fitness was ≤ 0.5. In the case of U16G C27U U28A G52C U54A C66U, the yeast fitness is reported as ≤ 0.5. For U16A A43C A45G, the yeast fitness was 0.988. Work on A15U C22G C31U yielded a yeast fitness of 0.536. For U16C A21C C22U, the yeast fitness was ≤ 0.5. With U16A G41A A70U the yeast fitness was 0.666. Variant U16G C30U C46G has a yeast fitness of 0.541. U16A A40U gave a yeast fitness of 1. In the case of U16A U32G C55G, the yeast fitness is reported as ≤ 0.5. In the case of A15G U28C C30U A36C A45U G50C, the yeast fitness is reported as ≤ 0.5. U16C G18A U28A C31A U32A A57G G67A gave a yeast fitness of 0.962. With G17A C24G C27G C62U G67A the yeast fitness was ≤ 0.5. With U16A C22U U26C U54G C66A the yeast fitness was 0.58. Variant G17A C29U G67A has a yeast fitness of 0.553. With A15U C46A C61G A69G the yeast fitness was ≤ 0.5. With U16A A37G G39A C49A G50A G68C the yeast fitness was 0.531. For U16A C30U A45G, the yeast fitness was ≤ 0.5. With A15U G63A A69C the yeast fitness was 0.539. In the case of G17A C22G C29U G51C C55G, the yeast fitness is reported as ≤ 0.5. In the case of G17A C30U A40U A57U, the yeast fitness is reported as ≤ 0.5. U16C U28C showed a yeast fitness of 0.859. In the case of A15U A20U C27G C49G, the yeast fitness is reported as 0.64. For U16A U28C U47C, the yeast fitness was 0.79. With A15U C33G A43C G44U the yeast fitness was ≤ 0.5. Variant A15U C24U G44A has a yeast fitness of 0.503. In the case of U16G C60A, the yeast fitness is reported as 0.606. With A15U C24U A65G the yeast fitness was 0.53. In the case of U16A C22G A69U, the yeast fitness is reported as 0.791. U16C A36C showed a yeast fitness of 0.675. With A15U G25A C33G C62G the yeast fitness was ≤ 0.5. For U16G C31G C55U C61A C66U, the yeast fitness was ≤ 0.5. Work on U16A U35C A45G G56C yielded a yeast fitness of 0.602. For A15U C33G C49A C60G, the yeast fitness was ≤ 0.5. For U16C G48C C62U A65G, the yeast fitness was ≤ 0.5. For U16A C31G A65U A70G, the yeast fitness was ≤ 0.5. U16A A42U gave a yeast fitness of 0.907. For U16G G68C A69G, the yeast fitness was 0.556. In the case of A15U G52C A65U G67C, the yeast fitness is reported as ≤ 0.5. For A15U C24A G25A U47C G52C A65U, the yeast fitness was ≤ 0.5. For U16A A37U C55G G56C, the yeast fitness was ≤ 0.5. G17A A37C C55U showed a yeast fitness of 0.56. With U16C C34A A37G the yeast fitness was ≤ 0.5. U16A U28C A70C showed a yeast fitness of 0.569. With A15U G18C C34G A42G G52C the yeast fitness was 0.575. Work on U16A G48U yielded a yeast fitness of 0.754. In the case of A15U C24U C27U, the yeast fitness is reported as ≤ 0.5. Work on A15G U32A yielded a yeast fitness of 0.637. Work on G17A C22G C27A yielded a yeast fitness of 0.579. For U16C G56A G67C, the yeast fitness was 0.514. For U16G U28G C34U C49U G63C, the yeast fitness was ≤ 0.5. In the case of U16G C30G C55G, the yeast fitness is reported as ≤ 0.5. In the case of U16A G17C A43U A45C C46A C61U, the yeast fitness is reported as ≤ 0.5. In the case of A15U A21C G39C U54A, the yeast fitness is reported as ≤ 0.5. For A15U A57U A65C, the yeast fitness was 0.586. In the case of U16A G18C U26A U47C A65C, the yeast fitness is reported as ≤ 0.5. For U16C C31A A42U C62G A70C, the yeast fitness was ≤ 0.5. For U16A G41C A45C, the yeast fitness was ≤ 0.5. In the case of A15U A65C G67A, the yeast fitness is reported as ≤ 0.5. With U16C C29U C34U A57C U64C the yeast fitness was ≤ 0.5. Variant G17A C31A has a yeast fitness of 0.706. With G17A A57G the yeast fitness was 0.906. With U16A C31A C34G C60U G68U the yeast fitness was ≤ 0.5. With U16G U53C C61G the yeast fitness was ≤ 0.5. In the case of A15U A21C C29U C30A G38A, the yeast fitness is reported as ≤ 0.5. In the case of A15U C29A C55A, the yeast fitness is reported as ≤ 0.5. With A15U C22G A37G C55G C60G the yeast fitness was ≤ 0.5. In the case of U16A A42C A69U, the yeast fitness is reported as 0.505. In the case of A15U A36C A40U G58C G67C, the yeast fitness is reported as ≤ 0.5. In the case of G17A A20G C29U C33U C60G, the yeast fitness is reported as ≤ 0.5. In the case of A15U G23A C60G, the yeast fitness is reported as ≤ 0.5. With U16G C29G C46U G51C C55G the yeast fitness was ≤ 0.5. For A15U A20C C46G G50C C61G, the yeast fitness was 0.604. For U16A A37G A40C U47G, the yeast fitness was ≤ 0.5. For A15U C24U G25C A37U A40C U53C G58C, the yeast fitness was ≤ 0.5. In the case of U16G C31U A42U, the yeast fitness is reported as 0.522. With U16C C22U A37U G67C the yeast fitness was ≤ 0.5. A15U U28A C46A showed a yeast fitness of 0.507. With A15U C31U A70G the yeast fitness was 0.629. A15U A40G C46U showed a yeast fitness of 0.697. For U16A C22A G23C C34U A36G A40U, the yeast fitness was ≤ 0.5. In the case of G17A, the yeast fitness is reported as 0.835. For U16C A42G G67A, the yeast fitness was ≤ 0.5. With U16G U26A C34U G50A A69U the yeast fitness was 0.551. With U16C C34G C55U the yeast fitness was ≤ 0.5. For U16A C29G U32A A36G C49U G51A, the yeast fitness was ≤ 0.5. A15U A40U G52A G68A showed a yeast fitness of 0.596. Work on U16G A20G A69C yielded a yeast fitness of 0.749. Work on A15G U32A A43U yielded a yeast fitness of 0.603. For A15U C31U C46G A65G A70U, the yeast fitness was ≤ 0.5. With A15U G63C C66G the yeast fitness was ≤ 0.5. With U16G G39C G56C the yeast fitness was ≤ 0.5. With A15U A40G G52C C62G the yeast fitness was ≤ 0.5.
